In ChEMBL document CHEMBL1146236, “Antineoplastic agents. 560. Isolation and structure of kitastatin 1 from an Alaskan Kitasatospora sp” (2007):
≈ marks a conversion by molar mass, not a printed value.

Key:
Micrococcus luteus = assay: Antibacterial activity against Micrococcus luteus Presque Isle 456; format: functional
Outline: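 Broth microdilution susceptibility test per NCCLS standards, strain Presque Isle 456. Compound reconstituted in sterile DMSO, diluted in the appropriate medium immediately before testing. MIC taken as the lowest concentration giving complete inhibition of visible growth (optically clear).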

BXPC-3 = assay: Growth inhibition of human BXPC3 cells after 48 hrs by sulforhodamine B assay; format: functional; details: BXPC-3, 48 h
Outline: (§1)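 Cells in 5% fetal bovine serum/RPMI1640 were seeded and preincubated 24 h, then exposed to serial compound dilutions for 48 h. Plates were TCA-fixed, stained with sulforhodamine B and read by microplate reader. ED50 (concentration giving 50% reduction in net protein increase) was calculated from optical density data.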

MCF7 = assay: Growth inhibition of human MCF7 cells after 48 hrs by sulforhodamine B assay; format: functional; details: MCF7, 48 h; outline: as §1
SF-268 = assay: Growth inhibition of human SF268 cells after 48 hrs by sulforhodamine B assay; format: functional; details: SF-268, 48 h; outline: as §1
NCI-H460 = assay: Growth inhibition of human NCI-H460 cells after 48 hrs by sulforhodamine B assay; format: functional; details: NCI-H460, 48 h; outline: as §1
KM-20L2 = assay: Growth inhibition of human KM20L2 cells after 48 hrs by sulforhodamine B assay; format: functional; details: KM-20L2, 48 h; outline: as §1
DU-145 = assay: Growth inhibition of human DU145 cells after 48 hrs by sulforhodamine B assay; format: functional; details: DU-145, 48 h; outline: as §1
P388 = assay: Growth inhibition of mouse P388 cells after 48 hrs by Coulter particle counting; details: P388, 48 h, read-out: ED50 (the source's name)
Cryptococcus neoformans = assay: Antifungal activity against Cryptococcus neoformans ATCC 90112; format: functional
Outline: (§2)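 Broth microdilution susceptibility testing, following NCCLS reference methods (M7-A5 for bacteria, M27-A2 for yeasts). Compounds reconstituted in sterile DMSO and diluted in the appropriate medium just before testing. MIC was the lowest concentration giving complete inhibition of visible growth (optically clear).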

Enterococcus faecalis = assay: Antibacterial activity against Enterococcus faecalis ATCC 29212; format: functional; outline: as §2

Structure (SMILES) | MIC (Micrococcus luteus) [ng/mL] | GI50 (BXPC-3) [ng/mL] | GI50 (MCF7) [ng/mL] | GI50 (SF-268) [ng/mL] | GI50 (NCI-H460) [ng/mL] | GI50 (KM-20L2) [ng/mL] | GI50 (DU-145) [ng/mL] | EC50 (P388) [ng/mL] | MIC (Cryptococcus neoformans) [ng/mL] | MIC (Enterococcus faecalis) [ng/mL]
CCC(C)[C@@H]1OC(=O)[C@H](C)OC(=O)[C@@H](NC(=O)c2cccc(NC=O)c2O)[C@@H](C)OC(=O)[C@H](C(C)C)OC(=O)C(C)(C)C(=O)[C@H](CC(C)C)NC1=O (stereo not given in full) | 64000 (≈ 87200 nM) | 1200 (≈ 1640 nM) | 0.64 (≈ 0.872 nM) | 16 (≈ 21.8 nM) | 0.63 (≈ 0.859 nM) | 0.58 (≈ 0.79 nM) | < 0.1 | 33 (≈ 45 nM) | – | –
CCC(C)[C@@H]1OC(=O)[C@H](C)OC(=O)[C@@H](NC(=O)c2cccc(N)c2O)[C@@H](C)OC(=O)[C@H](CC(C)C)OC(=O)C(C)(C)C(=O)[C@H](CC(C)C)NC1=O (stereo not given in full) [KITASTATIN] | – | 6.6 (≈ 9.17 nM) | 4 (≈ 5.56 nM) | 3.5 (≈ 4.86 nM) | < 1 | 2.4 (≈ 3.33 nM) | 2.6 (≈ 3.61 nM) | 45 (≈ 62.5 nM) | 64000 (≈ 88900 nM) | 64000 (≈ 88900 nM)
CCC(C)[C@@H]1OC(=O)[C@H](C)OC(=O)[C@@H](NC(=O)c2cccc(NC=O)c2O)[C@@H](C)OC(=O)[C@H](CC(C)C)OC(=O)C(C)(C)C(=O)[C@H](CC(C)C)NC1=O (stereo not given in full) [RESPIRANTIN] | – | 470 (≈ 628 nM) | 0.6 (≈ 0.802 nM) | 1.6 (≈ 2.14 nM) | 0.6 (≈ 0.802 nM) | 0.6 (≈ 0.802 nM) | 0.18 (≈ 0.241 nM) | 3.7 (≈ 4.95 nM) | 2000 (≈ 2670 nM) | –
